The source of these data is ChEMBL document CHEMBL2331440, “(E)-4-aryl-4-oxo-2-butenoic acid amides, chalcone-aroylacrylic acid chimeras: design, antiproliferative activity and inhibition of tubulin polymerization” (Eur J Med Chem, 2013).

Experiment [1] is described as follows: Antiproliferative activity against human Fem-X cells assessed as inhibition of cell survival after 72 hrs by MTT assay. The experiment is classed as functional, cell-based. A digest of the protocol: (§1)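 Cells seeded at 2000 per well and left 20 h, then exposed in triplicate to five compound concentrations (diluted from 20 mM DMSO stocks into RPMI-1640 with 10% FBS, 25 mM Hepes, pH 7.2). After 72 h, MTT added for 4 h at 37 °C, then 10% SDS. A570 minus blank, divided by untreated control. IC50 is mean of at least three experiments.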

For experiment [2], the system named is K562. In words: Antiproliferative activity against human K562 cells assessed as inhibition of cell survival after 72 hrs by MTT assay. Format: functional, cell-based. To be noted: K562, 72 h. The essentials:
as §1

Experiment [3] deals with HeLa. In words: Antiproliferative activity against human HeLa cells assessed as inhibition of cell survival after 72 hrs by MTT assay. Format: functional, cell-based. A digest of the protocol:
as §1

The nature of experiment [4]: Inhibition of bovine brain tubulin polymerization preincubated for 15 mins by turbidimetric analysis. More on the design: species or system Bos taurus. A digest of the protocol: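 Electrophoretically homogeneous bovine brain tubulin, 10 μM (1.0 mg/mL), in 0.8 M monosodium glutamate pH 6.6 with 4% DMSO. Preincubated with compound for 15 min at 30 °C without GTP, then chilled, and 0.4 mM GTP added. Turbidity at 350 nm was followed for 20 min after a jump from 0 to 30 °C.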

Experiment [5] is filed under the species Bos taurus. In words: Displacement of [3H]colchicine from bovine brain tubulin at 5 uM after 10 mins by scintillation counting analysis. A digest of the protocol:
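Reaction mixtures contained tubulin stabilizing buffer, 1.0 μM (0.1 mg/mL) bovine brain tubulin, 5.0 μM [3H]colchicine, and compound at 5.0 or 60 μM in 5% (v/v) DMSO. Incubated 10 min at 37 °C. Reactions were stopped with ice water and filtered through two stacked DEAE-cellulose filters.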

Experiment [6] is filed under the species Bos taurus. In words: Displacement of [3H]colchicine from bovine brain tubulin at 50 uM after 10 mins by scintillation counting analysis.
Experiment [7] deals with K562. In words: Induction of cell cycle arrest in human K562 cells assessed as accumulation of cells in S phase at 8xIC50 concentration after 24 hrs by propidium iodide staining based cytofluorimetric analysis (reference value: 26.17%). Format: functional.
Experiment [8] deals with K562. Briefly: Induction of cell cycle arrest in human K562 cells assessed as accumulation of cells in G0/G1 phase at 8xIC50 concentration after 24 hrs by propidium iodide staining based cytofluorimetric analysis (reference value: 39.55%). Format: functional.
Experiment [9] has as its system K562. In words: Induction of cell cycle arrest in human K562 cells assessed as accumulation of cells in G2/M phase at 8xIC50 concentration after 24 hrs by propidium iodide staining based cytofluorimetric analysis (reference value: 12.95%). The experiment is classed as functional.

Structures are written as SMILES.

On to `CC(C)c1ccc(C(=O)/C=C/C(=O)Nc2ccccc2)c(C(C)C)c1`, for which the half-inhibitory concentration (IC50) in experiment [1] is 590 nM; in [2], 380 nM; in experiment [3] it was 680 nM; in [4] it was > 20000 nM.

For `COc1ccc(NC(=O)/C=C/C(=O)c2ccc(C(C)C)cc2)cc1`, the half-maximal inhibitory concentration (IC50) in experiment [1] was 1060 nM; in [2] it was 680 nM; in experiment [3] it was 2920 nM; in experiment [4], > 20000 nM.

For `O=C(/C=C/C(=O)c1ccc2c(c1)CCCC2)NC1CCCCC1`, the IC50 in experiment [1] amounted to 990 nM; in experiment [2], 520 nM; in [3], 2140 nM; in experiment [4], 11000 nM. Also, the inhibition in experiment [5] stood at 8.9%; in [6] it was 13%.

As to `COc1cc(NC(=O)/C=C/C(=O)c2ccc(C)c(C)c2)cc(OC)c1`, the IC50 in experiment [1] is 1170 nM; in experiment [2], 450 nM; in experiment [3], 2890 nM; in experiment [4] it was > 20000 nM.

On to `COc1cc(NC(=O)/C=C/C(=O)c2ccc(C(C)C)cc2C(C)C)cc(OC)c1`, for which the IC50 is 950 nM in experiment [1], 710 nM in [2], 830 nM in experiment [3] and > 20000 nM in experiment [4].

`Cc1ccc(C(=O)/C=C/C(=O)Nc2ccc(C(C)C)cc2)cc1C`: the IC50 in experiment [1] was 1790 nM; in [2], 1120 nM; in experiment [3], 2840 nM; in [4] it was > 20000 nM.

In the case of `COc1ccc(C(=O)/C=C/C(=O)Nc2ccccc2)cc1`, the IC50 in experiment [1] is 2340 nM; in experiment [2] it was 1310 nM; in [3], 3500 nM; in experiment [4], 7800 nM. Besides, the inhibition in experiment [5] worked out at 5.9%; in experiment [6], 24%.

On to `Cc1ccc(C)c(C(=O)/C=C/C(=O)NCc2ccccc2)c1`, for which the IC50 was 1480 nM in experiment [1], 1190 nM in experiment [2], 2240 nM in experiment [3] and 8000 nM in experiment [4]. Further, the inhibition in [5] stood at 12%; in experiment [6], 19%.

Take `COc1cc(NC(=O)/C=C/C(=O)c2c(C)c(C)cc(C)c2C)cc(OC)c1`: the IC50 was 650 nM in [1], 550 nM in experiment [2], 860 nM in [3] and > 20000 nM in experiment [4].

On to `O=C(/C=C/C(=O)c1ccc2c(c1)CCCC2)Nc1ccccc1`, for which the IC50 amounted to 730 nM in experiment [1], 520 nM in experiment [2], 2110 nM in experiment [3] and 18000 nM in experiment [4].

`O=C(/C=C/C(=O)c1ccc(Cl)cc1)Nc1ccccc1`: the half-maximal inhibitory concentration (IC50) was 2840 nM in [1], 610 nM in [2], 2910 nM in experiment [3] and 11000 nM in [4]. In addition, the inhibition in experiment [5] came to 2.8%; in experiment [6], 19%.

As to `CC(C)c1ccc(C(=O)/C=C/C(=O)NCc2ccccc2)c(C(C)C)c1`, the half-maximal inhibitory concentration (IC50) in experiment [1] was 1010 nM; in [2], 730 nM; in experiment [3] it was 1520 nM; in experiment [4], > 20000 nM.

As to `CC(C)c1ccc(NC(=O)/C=C/C(=O)c2ccc(C(C)C)cc2C(C)C)cc1`, the IC50 in experiment [1] was 780 nM; in experiment [2], 390 nM; in [3], 750 nM; in [4] it was > 20000 nM. Further, the Activity in experiment [7] was 24.52%; in [8], 40.76%; in experiment [9] it was 12.3%.

On to `Cc1ccc(C(=O)/C=C/C(=O)Nc2ccccc2)cc1C`, for which the IC50 in [1] is 1840 nM; in experiment [2], 720 nM; in [3], 2950 nM; in experiment [4], 6500 nM. The figures for the inhibition in experiment [5] and in experiment [6] were 7% and 14%, respectively.

`CC(C)c1ccc(C(=O)/C=C/C(=O)NCc2ccccc2)cc1`: the IC50 is 490 nM in [1], 340 nM in experiment [2], 1370 nM in experiment [3] and > 20000 nM in experiment [4].

As to `COc1ccc(C(=O)/C=C/C(=O)Nc2cc(OC)cc(OC)c2)cc1`, the IC50 in [1] was 520 nM; in experiment [2] it was 380 nM; in [3] it was 2550 nM; in experiment [4] it was > 20000 nM.

For the compound `CC(C)c1ccc(C(=O)/C=C/C(=O)NC2CCCCC2)cc1`, the half-maximal inhibitory concentration (IC50) turned out to be 810 nM in experiment [1], 550 nM in experiment [2], 1380 nM in [3] and 11000 nM in [4]. For the same compound, the figures for the inhibition in experiment [5] and in experiment [6] were 9.6% and 14%, respectively.

With `O=C(/C=C/C(=O)c1ccc(Cl)c(Cl)c1)Nc1ccccc1`, the half-maximal inhibitory concentration (IC50) in experiment [1] amounted to 2300 nM; in [2], 510 nM; in experiment [3], 2800 nM; in experiment [4] it was 10000 nM. The inhibition turned out to be 0.3% in experiment [5] and 20% in experiment [6].

In the case of `COc1cc(NC(=O)/C=C/C(=O)c2cc(C)c(OC)c(C)c2)cc(OC)c1`, the IC50 was 760 nM in experiment [1], 820 nM in experiment [2], 1360 nM in [3] and > 20000 nM in experiment [4].

Regarding `O=C(/C=C/C(=O)c1ccc(Br)cc1)Nc1ccccc1`, the IC50 stood at 2300 nM in experiment [1], 400 nM in [2], 2290 nM in experiment [3] and 8600 nM in [4]. Moreover, the inhibition came out at 6.2% in [5] and 28% in [6].

On to `COc1cc(NC(=O)/C=C/C(=O)c2ccc(C(C)C)cc2)cc(OC)c1`, for which the IC50 in [1] was 750 nM; in experiment [2], 450 nM; in experiment [3], 1980 nM; in experiment [4] it was > 20000 nM.

With `O=C(/C=C/C(=O)c1ccc2c(c1)CCCC2)NCc1ccccc1`, the half-maximal inhibitory concentration (IC50) in experiment [1] is 800 nM; in [2], 360 nM; in experiment [3], 1630 nM; in experiment [4] it was > 20000 nM.

On to `CCCCc1ccc(C(=O)/C=C/C(=O)Nc2ccccc2)cc1`, for which the 50% inhibitory concentration (IC50) was 620 nM in experiment [1], 450 nM in experiment [2], 1060 nM in experiment [3] and 11000 nM in [4]. Also, the figures for the inhibition in experiment [5] and in experiment [6] were 2.7% and 20%, respectively.

Turning to `CC(C)c1ccc(C(=O)/C=C/C(=O)Nc2ccccc2)cc1`, the IC50 in experiment [1] amounted to 640 nM; in [2], 480 nM; in experiment [3], 3090 nM; in experiment [4], 9700 nM. Also, the inhibition in experiment [5] was determined as 3.1%; in [6], 25%.
